Screening data: PubChem, Sanford-Burnham Center for Chemical Genomics
bIAP inh – intestinal alkaline phosphatase (bovine) inhibition; purified bovine IAP, CDP-star luminescence, 30 min; inhibition, % at 20 µM; 190,000 tested, under 10 active;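 active = over 50% inhibition of intestinal alkaline phosphatase at 20 µM in the single-dose screen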
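test system = bovine IAP enzyme | medium = DEA buffer 100 mM, pH 9.8, with MgCl2 1.0 mM, ZnCl2 0.02 mM | detection = luminescence | dosing = single compound dose of 20 µM, 2% DMSO final | incubation = 30 min reaction at room temperature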
mIAP inh – blocks mouse intestinal alkaline phosphatase | purified mouse IAP, CDP-Star luminescence, 30 min | inhibition, % at 10 µM | 0.2% of 330,000 active | AID 2806;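 active = inhibition of at least 40% at 10 µM in the primary screen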;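 also: plate controls were DMSO with enzyme for no effect and no enzyme wells for full effect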
hIAP inh – human IAP inhibition | P09923 | AID 2544 | purified IAP, CDP-Star luminescence, 30 min | 0.12% of 330,000 active | inhibition, % at 10 µM;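 active = inhibition reaching a set limit with compound at 10 µM in the primary screen, cut at about 35% in these data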;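 also: plate controls were DMSO wells with enzyme for no effect and no-enzyme buffer wells for full effect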
Target sequence (P09923 whole entry, looked up): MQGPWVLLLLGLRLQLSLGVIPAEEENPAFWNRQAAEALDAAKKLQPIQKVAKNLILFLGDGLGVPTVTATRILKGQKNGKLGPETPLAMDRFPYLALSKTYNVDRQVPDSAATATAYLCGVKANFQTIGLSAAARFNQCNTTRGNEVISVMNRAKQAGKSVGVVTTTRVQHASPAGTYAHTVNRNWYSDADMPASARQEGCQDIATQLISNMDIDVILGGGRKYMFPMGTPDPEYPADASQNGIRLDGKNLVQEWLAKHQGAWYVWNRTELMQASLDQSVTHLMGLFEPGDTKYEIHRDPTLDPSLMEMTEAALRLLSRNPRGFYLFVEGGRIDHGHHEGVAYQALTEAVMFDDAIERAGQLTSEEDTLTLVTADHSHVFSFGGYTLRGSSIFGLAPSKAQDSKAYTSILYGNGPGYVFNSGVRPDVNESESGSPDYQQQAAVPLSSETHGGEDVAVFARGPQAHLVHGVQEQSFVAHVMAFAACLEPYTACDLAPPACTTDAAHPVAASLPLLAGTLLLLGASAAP
mIAP act – mouse IAP activation; muIAP, CDP-Star luminescence, 30 min; hits give high values; 1 = vehicle-only enzyme signal, 0 = enzyme-free wells; activation factor at 10 µM; 0.24% of 330,000 active;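 active = activation factor of at least 2 at 20 µM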
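also added = chemiluminescent substrate CDP-Star | test system = mouse IAP enzyme | signal = chemiluminescence readout | compound = DMSO-dissolved test compounds | incubation = 30 min at room temperature | benchmarks = DMSO wells, no-enzyme wells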
bIAP act – intestinal alkaline phosphatase (bovine) activation | purified bovine IAP, CDP-star luminescence, 30 min; hits give high values; fold of DMSO-control signal, blank-subtracted | 0.17% of 200,000 active | activation factor at 20 µM;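 active = activation factor of 2 or more at 20 µM, a signal rise over negative controls twice the positive control's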
hIAP act – human IAP activation; 0.16% of 330,000 active; purified human IAP, CDP-Star luminescence, 30 min; hits give high values; 1 = vehicle-only enzyme, 0 = enzyme-free background; P09923; activation factor at 10 µM;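 active = activation factor of the enzyme at least 2-fold when tested at 20 µM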
hIAP act conf – human IAP activation confirmation; shares compounds with hIAP act; purified IAP, CDP-Star luminescence, 30 min; hits give low values; activation (%Activity, negative = activation), % at 8.3 µM; 10% of 880 active;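 active = at least twofold enzyme activation in any of six single-dose repeats, which the averaged readout prints as negative percent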
mIAP inh conf – mouse IAP inhibition confirmation; AID 434971; purified mouse IAP, CDP-Star luminescence, 30 min; 4.7% of 11,000 active; inhibition, % at 10 µM; shares compounds with mIAP inh;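 active = inhibition of at least 40% at 10 µM in either of the two replicates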;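 also: plate controls were DMSO wells with enzyme for no effect and buffer wells lacking enzyme for full effect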
The depositor's hits bear a star; i = inactive; · = no result given. Shown are actives, neighbours in structure and some others; about 0.79% of the full set was active somewhere.

SMILES	bIAP inh	mIAP inh	hIAP inh	mIAP act	bIAP act	hIAP act	mIAP inh conf	others
Cc1ccc(N2C(=O)NC(=O)/C(=C\C=C\c3ccco3)C2=O)cc1	·	36.0	-2.3	0.64	·	1.02	·
CCCCn1c(=O)c(C(=O)Nc2nnc(C(C)C)s2)c(O)c2ccccc21	-15.5	11.1	-0.6	0.889	1.2	1.01	·
c1ccc2[nH]c(CCNC3CCCCC3)nc2c1	-120.5	3.6	1.5	0.964	2.2*	0.985	·
N#Cc1c(/N=C/c2c(O)n(Cc3ccco3)c(=O)[nH]c2=O)sc2c1CCCC2	0.0	63.9*	8.7	0.361	1	0.913	71.5*
CCN1C(=O)/C(=C\c2ccc([N+](=O)[O-])s2)C(=O)NC1=S	46.1	·	·	·	0.5	·	·
Cc1cccc(N2C(=O)NC(=O)/C(=C\C=C\c3ccco3)C2=O)c1	·	45.2*	2.1	0.548	·	0.979	52.7*
CN1C(=O)/C(=C/C=C/c2ccco2)C(=O)NC1=S	·	65.7*	6.4	0.343	·	0.936	61.5*
Oc1ccc(C[C@H]2NCCc3cc(O)c(O)cc32)cc1O	·	62.6*	17.1	0.374	·	0.829	76.3*
O=C1NC(=O)N(c2ccc3c(c2)OCO3)C(=O)/C1=C/c1cccs1	2.9	72.4*	6.4	0.276	1	0.936	76.5*
O=C1NC(=O)N(Cc2ccccc2)C(=O)/C1=C\C=C\c1ccco1	4.6	37.2	-8.6	0.628	1	1.09	·
O=C1NC(=S)N(c2ccc(F)cc2)C(=O)/C1=C/c1ccco1	·	46.7*	9.5	0.533	·	0.905	60.2*
Clc1ccc(C(c2ccc(Cl)cc2)n2cc[n+](CC(OCc3ccc(Cl)cc3Cl)c3ccc(Cl)cc3Cl)c2)cc1 (stereo unspecified)	·	i	-28.2	16.8*	·	1.28	i
COc1ccc(OC)c(N2C(=O)/C(=C/c3ccco3)C(=O)NC2=S)c1	·	41.9*	3.6	0.581	·	0.964	58.1*
Oc1ccc(CC2(N3CCCC3)CCCCC2)cc1	·	1.7	-1.2	0.983	·	1.01	·
CCOC(=O)C1(c2ccccc2)CCN(CCC(=O)Nc2cccc(Br)c2)CC1	·	-20.3	8.9	1.2	·	0.911	·
CCCCCCOc1ccc(CN2CCN(CCO)CC2)cc1	-5.5	2.3	5.0	0.977	1.1	0.95	·
Cc1ccc(N2C(=O)/C(=C/c3ccc(CN(CCC#N)S(C)(=O)=O)o3)C(=O)NC2=S)cc1C	-7.0	42.7*	9.2	0.573	1.1	0.908	46.1*
CCOS(C)(=O)=O	·	-4.3	23.2	1.04	·	0.768	·
O=c1[nH]c(=O)n(Cc2ccco2)c(O)c1C=NCc1cccs1	12.6	10.3	1.8	0.897	0.9	0.982	·
O=C1NC(=O)N(c2ccc3c(c2)OCO3)C(=O)/C1=C/c1ccc(N2CCCC2)o1	4.5	55.5*	29.2	0.445	1	0.708	·
O=C1NC(=O)N(Cc2ccco2)C(=O)/C1=C/C=C/c1ccco1	·	71.9*	3.8	0.281	·	0.962	74.9*
COc1ccc(C(=O)C2CN(C)CC2c2ccc(Cl)cc2)cc1 (stereo unspecified)	4.5	-6.1	-1.9	1.06	1	1.02	·
O=C1NC(=O)N(c2ccccc2)C(=O)/C1=C/C=C/c1ccco1	·	28.3	0.2	0.717	·	0.998	·
C=CCN1C(=O)/C(=C/c2ccc(Br)s2)C(=O)NC1=S	·	42.8*	-11.4	0.572	·	1.11	52.8*
O=c1[nH]c(=S)n(Cc2ccco2)c(O)c1C=NCc1cccs1	-12.4	61.2*	-5.6	0.388	1.1	1.06	·
SMILES	bIAP inh	mIAP inh	hIAP inh	mIAP act	bIAP act	hIAP act	mIAP inh conf	others
CCOC(=O)N(C)c1ccc(C(O)(C(=O)OC)C(F)(F)F)cc1 (stereo unspecified)	-106.2	-5.1	-8.8	1.05	2.1*	1.09	·
COc1ccc(CN2C(=O)NC(=O)/C(=C/c3ccc([N+](=O)[O-])o3)C2=O)cc1	30.5	·	·	·	0.7	·	·
O=c1[nH]c(=O)n(-c2ccc(Br)cc2)c(O)c1C=NC(CO)(CO)CO	·	-6.2	49.6*	1.06	·	0.504	·	hIAP act conf=2.4
Clc1ccc(N2CC2c2ccncc2)cc1 (stereo unspecified)	·	-5.2	0.8	1.05	·	0.992	·
CN(C)C(Cc1ccccc1)C(=O)c1c[nH]c2ccccc12 (stereo unspecified)	·	4.0	11.2	0.96	·	0.888	·
COC(=O)C1=C(c2ccc(OC(F)(F)F)cc2)C[C@@H]2CC[C@H]1N2C(=O)NC(C)C	·	0.2	-0.7	0.998	·	1.01	·
CN1CC(C(=O)c2ccc(Cl)cc2)C(c2ccccc2F)C1 (stereo unspecified)	0.2	42.3*	-7.2	0.577	1	1.07	·
CCCCOc1ccc(CN2CCN(CCO)CC2)cc1	1.3	2.8	36.6*	0.972	1	0.634	·	hIAP act conf=-21.9
COC(=O)C1=C(c2ccc(-c3ccccc3)c(F)c2)C[C@@H]2CC[C@H]1N2C(=O)N1CCCC1	·	6.1	-0.7	0.939	·	1.01	·
CC(C)=CCc1c(O)cc2c(c1O)C(=O)CC(c1ccc(O)cc1)O2 (stereo unspecified)	·	-3.9	-2.7	1.04	·	1.03	·
